Source: ChEMBL document CHEMBL3286116, “Synthesis, biological evaluation and structure-activity correlation study of a series of imidazol-based compounds as Candida albicans inhibitors” (Eur J Med Chem, 2014)
≈ marks a conversion by molar mass, not a printed value.

What was measured:
Assay type in all cases: functional
[1] = test system: Cryptococcus neoformans; assay: Antifungal activity against Cryptococcus neoformans DSM 11959 after 72 hrs by CLSI broth microdilution method; conditions: DSM 11959, 72 h
Outline: (§1)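 Cryptococcus neoformans tested by CLSI broth microdilution in RPMI 1640, with serial two-fold dilutions from DMSO stocks at 100× the top concentration, final 0.125–64. Inoculum was 1.0–1.5 × 10^3 cells mL−1 at 35 °C, with growth read at 72 h. MIC is the lowest concentration with ≥50% growth inhibition versus control. Median of five replicates, plus geometric mean.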

[2] = test system: Candida albicans; assay: Antifungal activity against Candida albicans ATCC 10231 after 48 hrs by CLSI broth microdilution method; conditions: ATCC 10231, 48 h
Outline: (§2)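 Yeast CLSI broth microdilution (M27-A3). Compounds dissolved in DMSO at 100× the top test concentration, then diluted as serial two-fold dilutions in RPMI 1640 to final 0.125–64. Inoculum was 1.0–1.5 × 10^3 cells mL−1, incubated at 35 °C and read for growth at 48 h. MIC is the lowest concentration giving ≥50% growth inhibition versus growth control. Reported as the median of five replicates and as the geometric mean.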

[3] = test system: Candida tropicalis; assay: Antifungal activity against Candida tropicalis DSM 11953 after 48 hrs by CLSI broth microdilution method; conditions: DSM 11953, 48 h; outline: as §2
[4] = test system: Candida albicans; assay: Antifungal activity against Candida albicans ATCC 20891 after 48 hrs by CLSI broth microdilution method; conditions: ATCC 20891, 48 h; outline: as §2
[5] = test system: Cryptococcus neoformans; assay: Antifungal activity against Cryptococcus neoformans PMC 2115 after 72 hrs by CLSI broth microdilution method; conditions: PMC 2115, 72 h; outline: as §1
[6] = test system: Trichophyton mentagrophytes; assay: Antifungal activity against Trichophyton mentagrophytes PMC 6509 after 72 hrs by CLSI broth microdilution method; conditions: PMC 6509, 72 h
Outline: (§3)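 Dermatophytes tested by CLSI broth microdilution for filamentous fungi (M38-A2). Serial two-fold dilutions of DMSO-dissolved compound in RPMI 1640, final 0.125–64. Inoculum was 0.4–5 × 10^4 CFU mL−1, incubated at 35 °C and read at 72 h. MIC80 is the lowest concentration giving ≥80% growth inhibition versus growth control. Median of five replicates, plus geometric mean.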

[7] = test system: Nakaseomyces glabratus; assay: Ratio of fluconazole MIC to compound MIC for Candida glabrata PMC 0851R after 48 hrs by CLSI broth microdilution method
[8] = test system: Candida albicans; assay: Antifungal activity against Candida albicans ATCC 76615 after 48 hrs by CLSI broth microdilution method; conditions: ATCC 76615, 48 h; outline: as §2
[9] = test system: Candida albicans; assay: Antifungal activity against Candida albicans PMC 1041R after 48 hrs by CLSI broth microdilution method; outline: as §2
[10] = test system: Trichophyton mentagrophytes; assay: Antifungal activity against Trichophyton mentagrophytes PMC 6552 after 72 hrs by CLSI broth microdilution method; conditions: PMC 6552, 72 h; outline: as §3
[11] = test system: Candida tropicalis; assay: Antifungal activity against Candida tropicalis PMC 0910 after 48 hrs by CLSI broth microdilution method; conditions: PMC 0910, 48 h; outline: as §2
[12] = test system: Cryptococcus neoformans; assay: Antifungal activity against Cryptococcus neoformans PMC 2102 after 72 hrs by CLSI broth microdilution method; conditions: PMC 2102, 72 h; outline: as §1
[13] = test system: Candida albicans; assay: Antifungal activity against Candida albicans ATCC 3153 after 48 hrs by CLSI broth microdilution method; conditions: ATCC 3153, 48 h; outline: as §2
[14] = test system: Nakaseomyces glabratus; assay: Antifungal activity against Candida glabrata PMC 0852R after 48 hrs by CLSI broth microdilution method; outline: as §2
[15] = test system: Candida albicans; assay: Antifungal activity against Candida albicans PMC 1042R after 48 hrs by CLSI broth microdilution method; outline: as §2
[16] = test system: Nakaseomyces glabratus; assay: Antifungal activity against Candida glabrata PMC 0850R after 48 hrs by CLSI broth microdilution method; outline: as §2
[17] = test system: Candida parapsilosis; assay: Antifungal activity against Candida parapsilosis ATCC 22019 after 48 hrs by CLSI broth microdilution method; conditions: Lodderomyces parapsilosis, ATCC 22019, 48 h; outline: as §2
[18] = test system: Candida albicans; assay: Antifungal activity against Candida albicans PMC 1011 after 48 hrs by CLSI broth microdilution method; conditions: PMC 1011, 48 h; outline: as §2
[19] = test system: Trichophyton mentagrophytes; assay: Antifungal activity against Trichophyton mentagrophytes PMC 6515 after 72 hrs by CLSI broth microdilution method; conditions: PMC 6515, 72 h; outline: as §3
[20] = test system: Trichophyton mentagrophytes; assay: Antifungal activity against Trichophyton mentagrophytes DSM 4870 after 72 hrs by CLSI broth microdilution method; conditions: DSM 4870, 72 h; outline: as §3
[21] = test system: Nakaseomyces glabratus; assay: Antifungal activity against Candida glabrata PMC 0805 after 48 hrs by CLSI broth microdilution method; conditions: PMC 0805, 48 h; outline: as §2
[22] = test system: Candida parapsilosis; assay: Antifungal activity against Candida parapsilosis DSM 11224 after 48 hrs by CLSI broth microdilution method; conditions: Lodderomyces parapsilosis, DSM 11224, 48 h; outline: as §2
[23] = test system: Nakaseomyces glabratus; assay: Antifungal activity against Candida glabrata PMC 0807 after 48 hrs by CLSI broth microdilution method; conditions: PMC 0807, 48 h; outline: as §2
[24] = test system: Nannizzia gypsea; assay: Antifungal activity against Microsporum gypseum PMC 7331 after 72 hrs by CLSI broth microdilution method; conditions: PMC 7331, 72 h; outline: as §3
[25] = test system: Candida albicans; assay: Antifungal activity against Candida albicans ATCC 10261 after 48 hrs by CLSI broth microdilution method; conditions: ATCC 10261, 48 h; outline: as §2
[26] = test system: Nakaseomyces glabratus; assay: Antifungal activity against Candida glabrata PMC 0851R after 48 hrs by CLSI broth microdilution method; outline: as §2
[27] = test system: Candida albicans; assay: Antifungal activity against Candida albicans ATCC 90028 after 48 hrs by CLSI broth microdilution method; conditions: ATCC 90028, 48 h; outline: as §2
[28] = test system: Nakaseomyces glabratus; assay: Ratio of fluconazole MIC to compound MIC for Candida glabrata PMC 0852R after 48 hrs by CLSI broth microdilution method
[29] = test system: Nannizzia gypsea; assay: Antifungal activity against Microsporum gypseum PMC 7303 after 72 hrs by CLSI broth microdilution method; conditions: PMC 7303, 72 h; outline: as §3
[30] = test system: Candida albicans; assay: Antifungal activity against Candida albicans ATCC 24433 after 48 hrs by CLSI broth microdilution method; conditions: ATCC 24433, 48 h; outline: as §2
[31] = test system: Trichophyton mentagrophytes; assay: Antifungal activity against Trichophyton mentagrophytes PMC 6503 after 72 hrs by CLSI broth microdilution method; conditions: PMC 6503, 72 h; outline: as §3
[32] = test system: Candida albicans; assay: Ratio of fluconazole MIC to compound MIC for Candida albicans PMC 1040R after 48 hrs by CLSI broth microdilution method
[33] = test system: Cryptococcus neoformans; assay: Antifungal activity against Cryptococcus neoformans PMC 2123 after 72 hrs by CLSI broth microdilution method; conditions: PMC 2123, 72 h; outline: as §1
[34] = test system: Nakaseomyces glabratus; assay: Ratio of fluconazole MIC to compound MIC for Candida glabrata PMC 0853R after 48 hrs by CLSI broth microdilution method
[35] = test system: Nannizzia gypsea; assay: Antifungal activity against Microsporum gypseum DSM 3824 after 72 hrs by CLSI broth microdilution method; conditions: DSM 3824, 72 h; outline: as §3
[36] = test system: Nakaseomyces glabratus; assay: Ratio of fluconazole MIC to compound MIC for Candida glabrata PMC 0850R after 48 hrs by CLSI broth microdilution method
[37] = test system: Pichia kudriavzevii; assay: Antifungal activity against Candida krusei DSM 6128 after 48 hrs by CLSI broth microdilution method; conditions: DSM 6128, 48 h; outline: as §2
[38] = test system: Trichophyton mentagrophytes; assay: Antifungal activity against Trichophyton mentagrophytes PMC 6531 after 72 hrs by CLSI broth microdilution method; conditions: PMC 6531, 72 h; outline: as §3
[39] = test system: Cryptococcus neoformans; assay: Antifungal activity against Cryptococcus neoformans PMC 2107 after 72 hrs by CLSI broth microdilution method; conditions: PMC 2107, 72 h; outline: as §1
[40] = test system: Cryptococcus neoformans; assay: Antifungal activity against Cryptococcus neoformans PMC 2103 after 72 hrs by CLSI broth microdilution method; conditions: PMC 2103, 72 h; outline: as §1
[41] = test system: Candida albicans; assay: Antifungal activity against Candida albicans PMC 1040R after 48 hrs by CLSI broth microdilution method; outline: as §2
[42] = test system: Candida albicans; assay: Ratio of fluconazole MIC to compound MIC for Candida albicans PMC 1041R after 48 hrs by CLSI broth microdilution method
[43] = test system: Pichia kudriavzevii; assay: Antifungal activity against Candida krusei PMC 0613 after 48 hrs by CLSI broth microdilution method; conditions: PMC 0613, 48 h; outline: as §2
[44] = test system: Candida albicans; assay: Ratio of fluconazole MIC to compound MIC for Candida albicans PMC 1042R after 48 hrs by CLSI broth microdilution method
[45] = test system: Cryptococcus neoformans; assay: Antifungal activity against Cryptococcus neoformans PMC 2136 after 72 hrs by CLSI broth microdilution method; conditions: PMC 2136, 72 h; outline: as §1
[46] = test system: Cryptococcus neoformans; assay: Antifungal activity against Cryptococcus neoformans PMC 2111 after 72 hrs by CLSI broth microdilution method; conditions: PMC 2111, 72 h; outline: as §1
[47] = test system: Nakaseomyces glabratus; assay: Antifungal activity against Candida glabrata PMC 0853R after 48 hrs by CLSI broth microdilution method; outline: as §2

MIC50 [1]: 0.125 µg/mL (≈ 0.24 µM)
MIC50 [2]: 0.25 µg/mL (≈ 0.481 µM)
MIC50 [3]: 0.25 µg/mL (≈ 0.481 µM)
MIC50 [4]: 0.0625 µg/mL (≈ 0.12 µM)
MIC50 [5]: 0.25 µg/mL (≈ 0.481 µM)
MIC80 [6]: 4 µg/mL (≈ 7.69 µM)
MIC50 [8]: 0.5 µg/mL (≈ 0.962 µM)
MIC50 [9]: 0.5 µg/mL (≈ 0.962 µM)
MIC80 [10]: 2 µg/mL (≈ 3.85 µM)
MIC50 [11]: 2 µg/mL (≈ 3.85 µM)
MIC50 [12]: 0.25 µg/mL (≈ 0.481 µM)
MIC50 [13]: 0.5 µg/mL (≈ 0.962 µM)
MIC50 [14]: 2 µg/mL (≈ 3.85 µM)
MIC50 [15]: 1 µg/mL (≈ 1.92 µM)
MIC50 [16]: 0.25 µg/mL (≈ 0.481 µM)
MIC50 [17]: 0.125 µg/mL (≈ 0.24 µM)
MIC50 [18]: 0.0625 µg/mL (≈ 0.12 µM)
MIC80 [19]: 4 µg/mL (≈ 7.69 µM)
MIC80 [20]: 4 µg/mL (≈ 7.69 µM)
MIC50 [21]: 0.0625 µg/mL (≈ 0.12 µM)
MIC50 [22]: 0.0625 µg/mL (≈ 0.12 µM)
MIC50 [23]: 0.25 µg/mL (≈ 0.481 µM)
MIC80 [24]: 4 µg/mL (≈ 7.69 µM)
MIC50 [25]: 0.125 µg/mL (≈ 0.24 µM)
MIC50 [26]: 64 µg/mL (≈ 123 µM)
MIC50 [27]: 0.125 µg/mL (≈ 0.24 µM)
MIC80 [29]: 2 µg/mL (≈ 3.85 µM)
MIC50 [30]: 0.5 µg/mL (≈ 0.962 µM)
MIC80 [31]: 4 µg/mL (≈ 7.69 µM)
MIC50 [33]: 0.25 µg/mL (≈ 0.481 µM)
MIC80 [35]: 2 µg/mL (≈ 3.85 µM)
MIC50 [37]: 0.5 µg/mL (≈ 0.962 µM)
MIC80 [38]: 4 µg/mL (≈ 7.69 µM)
MIC50 [39]: 0.25 µg/mL (≈ 0.481 µM)
MIC50 [40]: 0.06 µg/mL (≈ 0.115 µM)
MIC50 [41]: 64 µg/mL (≈ 123 µM)
MIC50 [43]: 0.0625 µg/mL (≈ 0.12 µM)
MIC50 [45]: 0.0625 µg/mL (≈ 0.12 µM)
MIC50 [46]: 0.5 µg/mL (≈ 0.962 µM)
MIC50 [47]: 2 µg/mL (≈ 3.85 µM)
Structure (SMILES): O=C(Nc1ccc(N2CCN(c3ccc(Cl)cc3)CC2)cc1)O[C@@H](Cn1ccnc1)c1ccc(F)cc1
Ratio [7]: 15
Ratio [28]: 15
Ratio [32]: 15
Ratio [34]: 15
Ratio [36]: 15
Ratio [42]: 15
Ratio [44]: 15
